Assay results taken from ChEMBL document CHEMBL1125934, “Targeting 5'-deoxy-5'-(methylthio)adenosine phosphorylase by 5'-haloalkyl analogues of 5'-deoxy-5'-(methylthio)adenosine” (J Med Chem, 1991).

T1: S-methyl-5'-thioadenosine phosphorylase (Mus musculus) (UniProt Q9CQ65)
T1 sequence (whole entry): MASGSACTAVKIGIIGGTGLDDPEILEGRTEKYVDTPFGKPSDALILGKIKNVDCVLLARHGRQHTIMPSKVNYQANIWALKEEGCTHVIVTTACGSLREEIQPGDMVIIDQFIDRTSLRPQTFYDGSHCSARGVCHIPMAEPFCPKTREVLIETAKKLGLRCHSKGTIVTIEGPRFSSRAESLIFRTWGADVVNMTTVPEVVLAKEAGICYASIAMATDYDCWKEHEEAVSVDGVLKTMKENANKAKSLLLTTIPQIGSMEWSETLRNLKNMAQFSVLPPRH

T2: S-methyl-5'-thioadenosine phosphorylase (Mus musculus, UniProt Q9CQ65)
T2 sequence (Q9CQ65 whole entry): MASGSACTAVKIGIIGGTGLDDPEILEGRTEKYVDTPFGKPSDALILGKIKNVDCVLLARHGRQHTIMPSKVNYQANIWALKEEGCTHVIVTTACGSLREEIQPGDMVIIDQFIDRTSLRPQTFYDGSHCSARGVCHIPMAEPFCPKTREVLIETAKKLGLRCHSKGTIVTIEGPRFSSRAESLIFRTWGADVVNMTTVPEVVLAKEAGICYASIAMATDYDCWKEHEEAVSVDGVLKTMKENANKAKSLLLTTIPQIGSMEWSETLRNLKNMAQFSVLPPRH


Experiments:
[1] = system: CCRF-CEM; experiment: The concentration required to inhibit cell growth by 50% was measured on human CCRF-CEM cells (96h after exposure); format: functional, cell-based
Summary of the method: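 CCRF-CEM cells grown in 10% horse serum, seeded at 0.3×10^5 cells/mL. Compounds were freshly dissolved in DMSO, diluted in serum-free medium, and tested at 0.1-1000 µM for 96 h (about 4 doublings). Cells were counted by Coulter counter and the concentration giving 50% growth inhibition determined.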

[2] = system: L5178Y; experiment: Effect of compound on putrescine(PUT) polyamine pool in L5178Y murine leukemia cells expressed in terms of nmol/10e6 cells; format: functional, Mus musculus
[3] = system: L5178Y; experiment: Effect of compound on spermidine(SPD) polyamine pool in L5178Y murine leukemia cells expressed in terms of nmol/10e6 cells; format: functional, Mus musculus
[4] = system: L5178Y; experiment: Effect of compound on spermine(SPM) polyamine pool in L5178Y murine leukemia cells expressed in terms of nmol/10e6 cells; format: functional, Mus musculus
[5] = system: L5178Y; experiment: The concentration required to inhibit cell growth by 50% was measured on L5178Y Leukemic cell line of mouse(48h after exposure); format: functional, cell-based
Summary of the method: (§1)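 Suspension cultures in RPMI 1640 with 10% Nu Serum, seeded at 0.3×10^5 cells/mL. Compounds were dissolved fresh in DMSO, diluted in serum-free medium, and tested at 0.1-1000 µM for 48 h (about 4 doublings). Cells were counted by Coulter counter and the 50% growth-inhibitory concentration determined.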

[6] = system: L1210; experiment: The concentration required to inhibit cell growth by 50% was measured on L1210 Leukemic cell line of mouse(48h after exposure); format: functional, cell-based; conditions: L1210, 48 h; summary of the method: as §1
[7] = system: L1210; experiment: Effect of compound on spermidine(SPD) polyamine pool in L1210 murine leukemia cells expressed in terms of nmol/10e6 cells; format: functional, Mus musculus
[8] = system: L1210; experiment: Effect of compound on spermine(SPM) polyamine pool in L1210 murine leukemia cells expressed in terms of nmol/10e6 cells; format: functional, Mus musculus
[9] = system: L1210; experiment: Effect of compound on putrescine(PUT) polyamine pool in L1210 murine leukemia cells expressed in terms of nmol/10e6 cells; format: functional, Mus musculus
[10] = target: T1, S-methyl-5'-thioadenosine phosphorylase (Mus musculus); experiment: The ability to act as substrates for MTA phosphorylase activity was determined by using a mouse liver enzyme preparation; format: functional, tissue-based; set-up: concentration or dose not given beside the values
Summary of the method: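 Mouse liver MTA phosphorylase preparation, spectrophotometric assay. The analogue was used as substrate and the absorbance change at λ 305 was read after a 10-min incubation. Activity is expressed relative to MTA as control substrate. Duplicate samples, agreeing within 15%.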

[11] = target: T2, S-methyl-5'-thioadenosine phosphorylase; experiment: The inhibitory constant(Ki) for MTA phosphorylase activity was determined by using a mouse liver enzyme preparation
Summary of the method: (§2)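 Mouse liver MTA phosphorylase preparation. Conversion of [methyl-³H]MTA to [methyl-³H]MTRP was measured in the presence of analogue. Ki was derived from Lineweaver-Burk plots. Duplicate samples, agreeing within 15%.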

[12] = system: MOLT-4; experiment: The concentration required to inhibit cell growth by 50% was measured on human MOLT-4 cells (96h after exposure); format: functional, cell-based; conditions: MOLT-4, 96 h
Summary of the method: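 MOLT-4 suspension culture in RPMI 1640 with 10% Nu Serum, seeded at 0.3×10^5 cells/mL. Compounds were freshly dissolved in DMSO, diluted in serum-free medium, and tested at 0.1-1000 µM for 96 h (about 4 doublings). Cells were counted electronically (Coulter) and the 50% growth-inhibitory concentration determined.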

[13] = target: Adenosylhomocysteinase (Bos taurus) (UniProt Q3MHL4); experiment: Percentage enzyme activity remaining was measured by the inhibition S-adenosyl-L-homocysteine hydrolase from bovine liver at 0.01 uM
[14] = system: L5178Y; experiment: Effect of compound on putrescine(PUT) polyamine pool in L5178Y murine leukemia cells expressed as nmol/10e6 cells; format: functional, Mus musculus
[15] = compound: CSC[C@H]1O[C@@H](n2cnc3c(N)ncnc32)[C@H](O)[C@@H]1O; experiment: The inhibitory constant for MTA phosphorylase activity was determined by using a mouse liver enzyme preparation; format: functional, tissue-based; summary of the method: as §2

Adenosylhomocysteinase (Bos taurus), sequence (Q3MHL4 whole entry, looked up): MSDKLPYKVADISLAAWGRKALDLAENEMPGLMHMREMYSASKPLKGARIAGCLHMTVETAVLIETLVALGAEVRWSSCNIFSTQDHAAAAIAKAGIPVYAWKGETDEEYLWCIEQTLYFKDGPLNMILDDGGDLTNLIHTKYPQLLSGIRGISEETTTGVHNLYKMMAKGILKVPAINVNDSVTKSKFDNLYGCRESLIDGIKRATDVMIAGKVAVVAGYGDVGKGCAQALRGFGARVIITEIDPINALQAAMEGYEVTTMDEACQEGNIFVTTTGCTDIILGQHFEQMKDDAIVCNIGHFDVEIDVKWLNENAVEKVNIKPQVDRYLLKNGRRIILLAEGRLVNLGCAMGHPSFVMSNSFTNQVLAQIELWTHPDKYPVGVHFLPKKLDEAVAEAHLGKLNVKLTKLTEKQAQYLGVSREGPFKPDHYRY

| Molecule | IC50 [1] | Activity [2] | Activity [3] | Activity [4] | IC50 [5] | IC50 [6] | Activity [7] | Activity [8] | Activity [9] | Control [10] | Ki [11] | IC50 [12] | Activity [13] | Activity [14] | Km [15] |
| --- | --- | --- | --- | --- | --- | --- | --- | --- | --- | --- | --- | --- | --- | --- | --- |
| CCSC[C@H]1OC(n2cnc3c(N)ncnc32)[C@H](O)[C@@H]1O (some centres not stated) | 200 µM | 0.69 nmol/10e6 cells | 1.75 | 1.29 | 250 µM | 800 µM | 1.01 | 0.54 | 0.77 | 95% | 1900 nM | 20 µM | 99% |  |  |
| CSC[C@H]1O[C@@H](n2cnc3c(N)ncnc32)[C@H](O)[C@@H]1O [METHYLTHIOADENOSINE] | 150 µM |  | 2.79 | 0.43 | 200 µM | 850 µM | 1.22 | 0.19 | 1.93 | 100% |  | 11 µM | 101% | 1.85 |  |
| Nc1ncnc2c1ncn2C1O[C@H](CSCCCF)[C@@H](O)[C@H]1O (some centres not stated) | 160 µM | 0.36 nmol/10e6 cells | 1.79 | 1.07 | 600 µM | 600 µM | 0.99 | 0.44 | 0.34 | 66% | 4000 nM | 25 µM | 97% |  |  |
| Nc1ncnc2c1ncn2C1O[C@H](CSCCCl)[C@@H](O)[C@H]1O (some centres not stated) |  |  |  |  |  |  |  |  |  | 35% |  |  |  |  |  |
| Nc1ncnc2c1ncn2C1O[C@H](CSCCO)[C@@H](O)[C@H]1O (some centres not stated) | 100 µM | 0.66 nmol/10e6 cells | 1.9 | 1.5 | 500 µM | 1000 µM | 1.17 | 0.58 | 0.75 | 34% |  | 40 µM |  |  |  |
| Nc1ncnc2c1ncn2C1O[C@H](CSCCF)[C@@H](O)[C@H]1O (some centres not stated) | 75 µM | 0.27 nmol/10e6 cells | 1.55 | 1.43 | 60 µM | 150 µM | 1.95 | 0.86 | 0.56 | 64% |  | 10 µM | 102% |  |  |
| CCCSC[C@H]1OC(n2cnc3c(N)ncnc32)[C@H](O)[C@@H]1O (some centres not stated) | 160 µM | 0.25 nmol/10e6 cells | 1.18 | 1 | 500 µM | 1000 µM | 0.57 | 0.41 | 0.26 | 102% | 1700 nM | 45 µM | 100% |  |  |
| Nc1ncnc2c1ncn2C1O[C@H](CSCCBr)[C@@H](O)[C@H]1O (some centres not stated) |  |  |  |  |  |  |  |  |  | 38% |  |  |  |  |  |
| S-methyl-5'-thioadenosine phosphorylase (Mus musculus), Q9CQ65 (protein) MASGSACTAVKIGIIGGTGLDDPEILEGRTEKYVDTPFGKPSDALILGKIKNVDCVLLARHGRQHTIMPSKVNYQANIWALKEEGCTHVIVTTACGSLREEIQPGDMVIIDQFIDRTSLRPQTFYDGSHCSARGVCHIPMAEPFCPKTREVLIETAKKLGLRCHSKGTIVTIEGPRFSSRAESLIFRTWGADVVNMTTVPEVVLAKEAGICYASIAMATDYDCWKEHEEAVSVDGVLKTMKENANKAKSLLLTTIPQIGSMEWSETLRNLKNMAQFSVLPPRH |  |  |  |  |  |  |  |  |  |  |  |  |  |  | 1.3 µM |
